Assay results: article PMC2755634 (Clinical cancer research : an official journal of the …, 2009)

Assays:
[1] = test system: CYP1A2 mRNA; test: CYP1A2 mRNA expression by RT-PCR in LS180 cells; conditions: co-treatment with 250 pmol TCDD or 1 μM DMBA, 24 hours
[2] = test system: CYP1A1 heterogeneous nuclear RNA (hnCYP1A1); test: CYP1A1 gene transcription rate; conditions: HepG2; co-treatment with 250 pmol TCDD or 1 μM DMBA
[3] = test system: CYP1A1, CYP1A2, CYP1B1 (EROD activity); test: EROD activity in intact HepG2 cells; type: cell-based, human; conditions: 24 hours; for inhibition of TCDD (PAH)-induced EROD activity: 50 μM compound + 250 pmol TCDD; for induction of EROD activity: 50 μM compound alone
[4] = test system: HepG2 cells; test: MTT cell viability assay; type: cell-based, human; conditions: 0−100 μM, data not shown
In short: (§1)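 Viability was read as MTT tetrazolium reduction in confluent HepG2 (RPMI 1640) or LS180 (Eagle's MEM with Earle's balanced salts) cells at 37 °C, 5% CO2. Test compound was given at 0–100 µmol/L from DMSO stock; final DMSO ≤0.1%.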

[5] = test system: CYP1A2 mRNA; test: CYP1A2 mRNA expression by RT-PCR in HepG2 cells; conditions: co-treatment with 250 pmol TCDD or 1 μM DMBA, 24 hours
[6] = test system: CYP1B1 mRNA; test: CYP1B1 mRNA expression by RT-PCR in HepG2 cells; conditions: 24 hours; for effect on TCDD- and DMBA-induced CYP1B1 mRNA expression: co-treatment with 250 pmol TCDD or 1 μM DMBA
[7] = rats; cited from earlier work
[8] = biological target: T1, CYP1A1 (Homo sapiens, UniProt P04798); test: Recombinant CYP1A1 Supersomes EROD activity; type: biochemical; conditions: for change of Vmax with increasing compound concentration / nature of CYP1A1 inhibition (Michaelis-Menten kinetic analysis): recombinant CYP1A1 Supersomes
T1 sequence (P04798 1-512): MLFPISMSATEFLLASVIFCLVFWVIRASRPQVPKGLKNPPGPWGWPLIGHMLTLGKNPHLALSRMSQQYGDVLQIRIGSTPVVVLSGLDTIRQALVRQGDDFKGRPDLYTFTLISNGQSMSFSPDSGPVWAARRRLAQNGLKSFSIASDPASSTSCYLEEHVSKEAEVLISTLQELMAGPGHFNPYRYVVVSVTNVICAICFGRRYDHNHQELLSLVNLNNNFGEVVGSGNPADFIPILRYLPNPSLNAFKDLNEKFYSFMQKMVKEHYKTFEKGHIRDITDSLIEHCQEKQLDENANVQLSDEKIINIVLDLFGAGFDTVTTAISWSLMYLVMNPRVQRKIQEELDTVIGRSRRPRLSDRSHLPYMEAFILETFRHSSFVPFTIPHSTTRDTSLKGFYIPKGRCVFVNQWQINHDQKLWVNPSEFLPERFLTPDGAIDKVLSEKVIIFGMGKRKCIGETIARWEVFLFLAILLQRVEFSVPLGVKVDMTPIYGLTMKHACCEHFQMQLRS

[9] = test system: CYP1A1 mRNA; test: CYP1A1 mRNA expression by RT-PCR in HepG2 cells; conditions: co-treatment with 250 pmol TCDD or 1 μM DMBA, 24 hours
[10] = test system: LS180 cells; test: MTT cell viability assay; type: cell-based, human; conditions: 0−100 μM, data not shown
In short: as §1

[11] = test system: CYP1A1 mRNA; test: CYP1A1 mRNA expression by RT-PCR in LS180 cells; conditions: co-treatment with 250 pmol TCDD or 1 μM DMBA, 24 hours
[12] = test system: phase II genes; test: Phase II gene expression; type: cell-based, human; conditions: RT-PCR
[13] = test system: CYP1B1 mRNA; test: CYP1B1 mRNA expression by RT-PCR in LS180 cells; conditions: 24 hours; for effect on TCDD- and DMBA-induced CYP1B1 mRNA expression: co-treatment with 250 pmol TCDD or 1 μM DMBA
[14] = biological target: T2, aryl hydrocarbon receptor (AhR) (Homo sapiens, UniProt P35869); test: Chromatin immunoprecipitation; conditions: HepG2; 50 μM compound + 10 nmol TCDD; 90 minutes; TCDD alone 6.2-fold
T2 sequence (P35869 11-848): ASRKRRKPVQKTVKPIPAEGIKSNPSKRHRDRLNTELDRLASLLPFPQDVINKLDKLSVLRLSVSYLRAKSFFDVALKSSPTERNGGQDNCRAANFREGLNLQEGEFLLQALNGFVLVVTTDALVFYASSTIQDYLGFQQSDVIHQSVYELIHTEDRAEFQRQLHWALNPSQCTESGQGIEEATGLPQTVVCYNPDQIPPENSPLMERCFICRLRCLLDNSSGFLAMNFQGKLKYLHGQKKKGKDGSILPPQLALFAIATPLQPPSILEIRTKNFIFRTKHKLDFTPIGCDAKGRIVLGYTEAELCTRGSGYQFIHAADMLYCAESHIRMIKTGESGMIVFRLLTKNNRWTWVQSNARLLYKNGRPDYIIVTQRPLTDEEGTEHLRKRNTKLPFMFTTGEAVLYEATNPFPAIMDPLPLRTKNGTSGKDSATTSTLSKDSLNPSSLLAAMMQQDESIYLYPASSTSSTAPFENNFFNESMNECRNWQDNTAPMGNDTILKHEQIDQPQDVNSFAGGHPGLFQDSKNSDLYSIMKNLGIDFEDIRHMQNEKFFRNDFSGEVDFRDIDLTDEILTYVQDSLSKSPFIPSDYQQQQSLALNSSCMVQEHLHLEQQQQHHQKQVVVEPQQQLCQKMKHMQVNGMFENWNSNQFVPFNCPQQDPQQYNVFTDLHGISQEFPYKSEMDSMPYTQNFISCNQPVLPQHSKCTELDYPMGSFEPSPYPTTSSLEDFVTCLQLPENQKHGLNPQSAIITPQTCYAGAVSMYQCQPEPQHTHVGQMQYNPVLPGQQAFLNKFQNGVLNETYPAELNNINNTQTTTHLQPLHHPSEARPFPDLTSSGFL

[15] = test system: G6PD mRNA; test: G6PD mRNA expression by RT-PCR in HepG2 cells; type: cell-based, human; conditions: 50 μM, 24 hours, over 18S RNA control
[16] = biological target: T3, CYP1B1 (Homo sapiens, UniProt Q16678); test: Recombinant CYP1B1 Supersomes EROD activity; type: biochemical
T3 sequence (Q16678 1-543): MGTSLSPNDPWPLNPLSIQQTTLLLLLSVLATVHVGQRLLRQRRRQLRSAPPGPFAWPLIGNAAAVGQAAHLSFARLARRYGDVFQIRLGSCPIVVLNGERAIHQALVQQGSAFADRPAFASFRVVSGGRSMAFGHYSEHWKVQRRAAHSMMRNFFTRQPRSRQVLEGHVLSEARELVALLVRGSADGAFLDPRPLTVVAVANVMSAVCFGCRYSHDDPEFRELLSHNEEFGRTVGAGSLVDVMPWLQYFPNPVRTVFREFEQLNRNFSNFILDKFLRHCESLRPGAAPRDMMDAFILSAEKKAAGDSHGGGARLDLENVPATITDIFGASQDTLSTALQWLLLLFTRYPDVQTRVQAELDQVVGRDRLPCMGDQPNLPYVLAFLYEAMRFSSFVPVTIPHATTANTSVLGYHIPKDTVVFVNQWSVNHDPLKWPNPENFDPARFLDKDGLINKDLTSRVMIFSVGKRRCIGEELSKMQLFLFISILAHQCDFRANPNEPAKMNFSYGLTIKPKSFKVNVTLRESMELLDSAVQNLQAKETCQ

[17] = biological target: T4, CYP1A2 (Homo sapiens, UniProt P05177); test: Recombinant CYP1A2 Supersomes EROD activity; type: biochemical
T4 sequence (P05177 1-516): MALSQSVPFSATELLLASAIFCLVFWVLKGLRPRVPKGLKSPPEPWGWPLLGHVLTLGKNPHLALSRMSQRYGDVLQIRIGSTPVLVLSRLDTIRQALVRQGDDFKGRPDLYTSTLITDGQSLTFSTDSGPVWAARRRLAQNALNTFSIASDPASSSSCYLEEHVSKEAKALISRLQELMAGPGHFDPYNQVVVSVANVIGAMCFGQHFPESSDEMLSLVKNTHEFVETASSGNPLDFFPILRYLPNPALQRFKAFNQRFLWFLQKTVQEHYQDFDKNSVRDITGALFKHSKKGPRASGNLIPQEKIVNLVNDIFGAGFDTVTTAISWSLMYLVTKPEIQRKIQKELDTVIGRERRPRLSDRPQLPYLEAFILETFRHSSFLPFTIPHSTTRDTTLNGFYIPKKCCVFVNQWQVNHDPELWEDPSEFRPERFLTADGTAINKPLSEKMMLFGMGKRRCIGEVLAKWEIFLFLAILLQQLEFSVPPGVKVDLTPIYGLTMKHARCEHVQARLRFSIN

[18] = test system: catalase and glutathione reductase; conditions: 25 μM; cited from earlier work
[19] = test system: CYP1A1 heterogeneous nuclear RNA (hnCYP1A1)

In the case of O=C(Cc1ccccc1Nc1c(Cl)cccc1Cl)Oc1ccc(-c2cc(=S)ss2)cc1 [ACS 15, 2-[(2,6-dichlorophenyl)amino]benzeneacetic acid 4-(3H-1,2,dithiol-3-thione-5-yl)phenyl ester], the “effect on TCDD- and DMBA-induced CYP1A2 mRNA expression” value [1] is reported as “inhibited in a concentration-dependent manner”, the “effect on TCDD- and DMBA-stimulated hnCYP1A1 expression” value [2] is reported as “abrogated the stimulatory effects” and the “inhibition of TCDD (PAH)-induced EROD activity” value (“inhibition of TCDD” for short) [3] is reported as “inhibited”. The “cell viability (MTT)” value [4] was “non-toxic”, the “effect on TCDD- and DMBA-induced CYP1A2 mRNA expression” value [5] was “inhibited in a concentration-dependent manner” and the “effect on TCDD- and DMBA-induced CYP1B1 mRNA expression” value [6] was “inhibited in a concentration-dependent manner”. The “less gastro-intestinal damage than diclofenac” value [7] was greater than 90%, the “change of Vmax with increasing compound concentration” value [8] was “unchanged” and the “nature of CYP1A1 inhibition (Michaelis-Menten kinetic analysis)” value [8] was “competitive”. The “effect on TCDD- and DMBA-induced CYP1A1 mRNA expression” value [9] was “inhibited in a concentration-dependent manner”, the “cell viability (MTT)” value [10] was “non-toxic” and the “effect on TCDD- and DMBA-induced CYP1A1 mRNA expression” value [11] was “inhibited in a concentration-dependent manner”. The “effect on phase II gene expression” value [12] was “No significant increases”, the “effect on TCDD- and DMBA-induced CYP1B1 mRNA expression” value [13] was “inhibited in a concentration-dependent manner” and the “level of activated AhR on co-treatment with TCDD (ChIP)” value [14] was 2.6 fold.

With CC1=C(CC(=O)Oc2ccc(-c3cc(=S)ss3)cc2)c2cc(F)ccc2/C1=C\c1ccc([S+](C)[O-])cc1 (stereo not shown) [ACS 18, (Z)-5-Fluoro-2-methyl-1-[[4-(methylsulfinyl)phenyl]-methylene]-1H-indene-3-acetic acid 4-(5-thioxo-5H-[1,2]dithiol-3-yl)-phenyl ester] the “increase in G6PD mRNA expression” value [15] was 1.5 fold, the “effect on TCDD- and DMBA-induced CYP1A2 mRNA expression” value [1] was “similar” and the “effect on TCDD- and DMBA-stimulated hnCYP1A1 expression” value [2] was “similar”. For the same molecule, the “inhibition of TCDD” value [3] was “inhibited”, the “induction of EROD activity” value [3] was 0.46 +/− 0.01 pmoles/min/well and the “cell viability (MTT)” value [4] was “non-toxic”. For the same molecule, the “effect on TCDD- and DMBA-induced CYP1A2 mRNA expression” value [5] was “similar”, the IC50 [16] was 230 nM and the “effect on TCDD- and DMBA-induced CYP1B1 mRNA expression” value [6] was “similar”. For the same molecule, the IC50 [8] was 40 nM, the “change of Vmax with increasing compound concentration” value [8] was “unchanged” and the “nature of CYP1A1 inhibition (Michaelis-Menten kinetic analysis)” value [8] was “competitive”. The “effect on TCDD- and DMBA-induced CYP1A1 mRNA expression” value [9] was “similar”, the “cell viability (MTT)” value [10] was “non-toxic” and the IC50 [17] was 3100 nM. The “effect on TCDD- and DMBA-induced CYP1A1 mRNA expression” value [11] was “similar” and the “effect on TCDD- and DMBA-induced CYP1B1 mRNA expression” value [13] was “similar”.

For COc1ccc(-c2cc(=S)ss2)cc1 [ADT, 5-[p-methoxyphenyl]-1,2-dithiole-3-thione], the “increases in the phase II enzymes catalase and glutathione reductase” value [18] is given as “less than 2 fold”.

With Cc1c2ccccc2c(C)c2c1ccc1ccccc12 [DMBA] the “fold increase in hnCYP1A1 expression over DMSO control levels” value [19] was 12 fold, the “fold increase in CYP1B1 mRNA expression compared to DMSO controls” value ([6]; TCDD 250 pmol, DMBA 1 μM) was 8.4 fold and the “fold increase in CYP1B1 mRNA expression compared to DMSO controls” value ([13]; TCDD 250 pmol, DMBA 1 μM) was 2.5 fold.

In the case of [Na+].[SH-] [NaHS], the “inhibition of TCDD” value [3] is reported as “not inhibited”.

With O=C(O)Cc1ccccc1Nc1c(Cl)cccc1Cl [diclofenac] the “inhibition of TCDD” value [3] was “not inhibited”.

With CC1=C(CC(=O)O)c2cc(F)ccc2/C1=C\c1ccc([S+](C)[O-])cc1 (stereo not shown) [sulindac] the “inhibition of TCDD” value [3] was “not inhibited” and the “induction of EROD activity” value [3] was 4.45 +/− 0.09 pmoles/min/well.
